Reference: ChEMBL document CHEMBL1149777, “Synthesis and anti-platelet activity of novel arylsulfonate--acylhydrazone derivatives, designed as antithrombotic candidates” (2008)

Columns and labels:
Plasma [1] = test: Antiplatelet activity against citreated rabbit platelet-rich plasma assessed as inhibition of collagen-induced platelet aggregation at 150 uM by turbidimetric method; type: functional; conditions: Oryctolagus cuniculus
Method in brief: (§1)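 PRP stirred at 900 rpm, 37 °C, 1 min; compound 150 µM or DMSO vehicle (0.5% v/v) added 1 min before agonist: ADP 5 µM, collagen 5 µg/mL, thrombin 2 nM or arachidonic acid 100 µM. Aggregation read turbidimetrically (Born method).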

Plasma [2] = test: Antiplatelet activity against citreated rabbit platelet-rich plasma assessed as inhibition of ADP-induced platelet aggregation at 150 uM by turbidimetric method; type: functional; conditions: Oryctolagus cuniculus; method in brief: as §1
Plasma [3] = test: Antiplatelet activity against citreated rabbit platelet-rich plasma assessed as collagen-induced platelet aggregation at 150 uM by turbidimetric method; type: functional, Oryctolagus cuniculus; method in brief: as §1
Mus musculus = test: Antithrombotic activity against thrombin-induced pulmonary thromboembolism in mouse model assessed as survival at 100 umol/kg, po after 15 mins; type: functional; conditions: 0.25 h
Plasma [4] = test: Antiplatelet activity against citreated rabbit platelet-rich plasma assessed as thrombin-induced platelet aggregation at 150 uM by turbidimetric method; type: functional, Oryctolagus cuniculus; method in brief: as §1
Plasma [5] = test: Antiplatelet activity against citreated rabbit platelet-rich plasma assessed as inhibition of thrombin-induced platelet aggregation at 150 uM by turbidimetric method; type: functional; conditions: Oryctolagus cuniculus; method in brief: as §1
Plasma [6] = test: Antiplatelet activity against citreated rabbit platelet-rich plasma assessed as inhibition of arachidonic acid-induced platelet aggregation at 150 uM by turbidimetric method; type: functional; conditions: Oryctolagus cuniculus; method in brief: as §1
Plasma [7] = test: Antiplatelet activity against citreated rabbit platelet-rich plasma assessed as ADP-induced platelet aggregation at 150 uM by turbidimetric method; type: functional, Oryctolagus cuniculus; method in brief: as §1

Compound	inhibition at 150 µM (Plasma [1]) [%]	inhibition at 150 µM (Plasma [2]) [%]	Activity (Plasma [3]) [%]	survival at 100 µmol/kg (Mus musculus) [%]	Activity (Plasma [4]) [%]	inhibition at 150 µM (Plasma [5]) [%]	inhibition at 150 µM (Plasma [6]) [%]	Activity (Plasma [7]) [%]
Cc1cc2c(cc1S(=O)(=O)Oc1ccc(C(=O)N/N=C\c3ccc(C(=O)O)cc3)cc1)OCO2	25	0	59	80	0	100	90.8	100
Cc1cc2c(cc1S(=O)(=O)Oc1ccccc1C(=O)N/N=C\c1ccc(C(=O)O)cc1)OCO2	0	0	100	80	11.9	80	0	100
Cc1cc2c(cc1S(=O)(=O)Oc1cccc(/C=N/NC(=O)c3ccncc3)c1)OCO2	100	22	0		58.7	1.3	94.8	63.3
Cc1cc2c(cc1S(=O)(=O)Oc1cccc(C(=O)N/N=C\c3ccc(C#N)cc3)c1)OCO2	100	32	0		58.3	2	100	54.9
Cc1cc2c(cc1S(=O)(=O)Oc1cccc(C(=O)N/N=C\c3ccc(C(=O)O)cc3)c1)OCO2	0	0	100	53.3	2.9	95	0	100
Cc1cc2c(cc1S(=O)(=O)Oc1cccc(C(=O)N/N=C\c3ccc([N+](=O)[O-])cc3)c1)OCO2	11.5	0	69.6		57.7	3	81.5	100
Cc1cc2c(cc1S(=O)(=O)Oc1cccc(C(=O)N/N=C\c3ccncc3)c1)OCO2	25	0	59	33.3	16.4	72.5	82	100
Cc1cc2c(cc1S(=O)(=O)Oc1cccc(C(=O)N/N=C\c3ccccc3)c1)OCO2	42	0	45.6		100	0	97	100
Cc1cc2c(cc1S(=O)(=O)Oc1cccc(C(=O)N/N=C\c3ccc(N)cc3)c1)OCO2	37.5	0	49.2		58.2	2.2	80	100
Cc1cc2c(cc1S(=O)(=O)Oc1cccc(C(=O)N/N=C\c3ccc(/C(N)=N\O)cc3)c1)OCO2	100	36	0		11.3	81	100	58.7
CC(=O)Oc1ccccc1C(=O)O [ASPIRIN]	77.7	7.9	17.5		10.3	82.7	71.6	74.8
